In ChEMBL document CHEMBL3792340, “Novel benzylidenephenylpyrrolizinones with pleiotropic activities potentially useful in Alzheimer's disease treatment” (Eur J Med Chem, 2016):

Assays:
[1] = Cytotoxicity against human KB cells assessed as inhibition of cell proliferation at 10^-5 M after 72 hrs by MTS assay relative control; assay type: cell-based
Method in brief: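 KB nasopharyngeal carcinoma cells in D-MEM with 10% fetal calf serum and antibiotics under 5% CO2; 1000 cells/well, treated 24 h after plating with compounds in DMSO (1% final), exposed 72 h. MTS read at 490 nm; inhibition = (1−OD treated/OD control)×100, triplicate.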

[2] = Metal chelating activity of the compound assessed as formation of copper complex at 50 uM after 10 mins by UV-visible spectroscopy; assay type: physicochemical
Method in brief: (§1)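 Compound in methanol (from 50 mM DMSO stock) at 50 μM mixed with equimolar CuCl2 or FeCl2, 10 min at room temperature; spectra scanned 230–600 nm at 298 K. Difference spectra obtained by subtracting the metal-alone spectrum from the mixture spectrum.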

[3] = Antioxidant activity assessed as DPPH radical scavenging activity after 30 mins by microplate reader method; assay type: physicochemical
Method in brief: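 Compounds diluted from DMSO stock into absolute ethanol, incubated with 100 μM DPPH for 30 min at room temperature in the dark; absorbance at 517 nm. Scavenging % = (Acontrol−Asample)/Acontrol×100 versus vehicle control.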

[4] = Antioxidant activity assessed as FeCl2-induced lipoperoxidation at 40 uM incubated for 2 hrs in dark by ferric thiocyanate method
[5] = target: Amyloid-beta precursor protein (Homo sapiens) (UniProt P05067); experiment: Inhibition of Amyloid beta (1 to 42) (unknown origin) self aggregation at 10 uM measured every 5 mins with shake for 15 secs by ThT fluorescence assay relative to control
Method in brief: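 Aβ1-42 (85 μL at 250 μg/mL) with thioflavin T (10 μL at 2 mM) and compound (1 μL of 1 mM) in 100 μL kit buffer; control without compound plus blanks. Fluorescence at 37 °C every 5 min, 15 s shaking between reads, Ex/Em 440/484 nm. Inhibition = 100 − (IFi/IFo×100).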

[6] = Antioxidant activity assessed as nitric oxide radical scavenging activity at 40 uM after 3 hrs by Griess assay; assay type: physicochemical
Method in brief: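 Sodium nitroprusside (50 mM stock in phosphate buffer pH 7.4) mixed with test compound and phosphate buffer, incubated 3 h at 37.4 °C. Aliquot diluted with Griess reagent, absorbance read after 20 min at 546 nm. Inhibition = (Acontrol−Atest)/Acontrol×100; triplicate.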

[7] = Permeability of the compound at 100 uM at pH 7.4 after 4 hrs by PAMPA-BBB assay
[8] = Metal chelating activity of the compound assessed as formation of iron complex at 50 uM after 10 mins by UV-visible spectroscopy; assay type: physicochemical; method in brief: as §1
[9] = Half life in 10 mM phosphate buffer at 20 uM at pH 7.4 at 25 degC by UHPLC analysis; assay type: physicochemical
Method in brief: (§2)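 20 μM compound (from 10 mM DMSO stock) in 10 mM phosphate buffer pH 7.4, ionic strength 150 mM with KCl, at 25 °C, n=3. Sampled at 6 times over 0 to 5 or 8 h by UHPLC-PDA on a C18 column with water/acetonitrile gradient (0.01% formic acid). Half-life from exponential regression of disappearance versus time.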

[10] = Binding affinity to Cu2+ assessed as association constant after 10 to 60 mins by UV-visible spectra analysis
Method in brief: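 Ligand titration in methanol–10 mM Tris pH 7.4 (8:2, v/v): compound 0 to 200 μM incubated with or without CuCl2 (50 μM), room temperature. Scanned 230–600 nm at 10 and 60 min. Difference spectra (mixture minus compound) read at each compound's specific wavelength give bound complex and free ligand, using stoichiometry from Job plots at 100 μM total.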

[11] = Binding affinity to Cu2+ assessed as dissociation constant after 10 to 60 mins by UV-visible spectra analysis
Method in brief: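 In methanol–10 mM Tris pH 7.4 (8:2 v/v), compound 0–200 μM incubated with or without CuCl2 50 μM; scans 230–600 nm after 10 and 60 min. Absorbance difference at each compound's specific wavelength gave complex and free-ligand concentrations using the saturation maximum and stoichiometry from Job plots (total 100 μM, varying mole fraction).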

[12] = Chemical stability in 10 mM phosphate buffer at 20 uM at pH 7.4 at 25 degC after 5 hrs by UHPLC analysis; assay type: physicochemical; conditions: pH 7.4, 5 h; method in brief: as §2

Amyloid-beta precursor protein (Homo sapiens), sequence (P05067 whole entry): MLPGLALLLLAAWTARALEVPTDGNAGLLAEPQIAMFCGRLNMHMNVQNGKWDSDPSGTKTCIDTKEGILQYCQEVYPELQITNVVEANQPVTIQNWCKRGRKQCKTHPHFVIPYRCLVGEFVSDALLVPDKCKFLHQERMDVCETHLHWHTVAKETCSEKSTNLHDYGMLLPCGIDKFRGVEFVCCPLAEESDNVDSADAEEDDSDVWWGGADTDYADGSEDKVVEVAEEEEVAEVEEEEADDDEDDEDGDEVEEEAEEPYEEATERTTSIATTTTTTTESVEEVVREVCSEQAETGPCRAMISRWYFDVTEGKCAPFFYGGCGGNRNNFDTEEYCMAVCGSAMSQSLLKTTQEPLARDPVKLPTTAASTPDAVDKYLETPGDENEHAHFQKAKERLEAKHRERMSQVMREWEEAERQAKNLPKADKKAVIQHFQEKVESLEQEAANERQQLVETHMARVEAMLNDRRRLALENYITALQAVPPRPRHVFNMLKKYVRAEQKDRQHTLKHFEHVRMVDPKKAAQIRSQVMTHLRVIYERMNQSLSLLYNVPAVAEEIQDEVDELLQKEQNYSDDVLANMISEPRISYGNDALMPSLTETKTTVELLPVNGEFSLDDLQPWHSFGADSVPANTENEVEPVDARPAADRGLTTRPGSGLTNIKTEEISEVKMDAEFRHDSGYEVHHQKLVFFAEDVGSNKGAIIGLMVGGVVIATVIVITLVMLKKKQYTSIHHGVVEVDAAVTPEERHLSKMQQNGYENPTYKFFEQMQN

Row | SMILES | Activity [2] | EC50 [3] [µM] | peroxidation % [4] [%] | inhibition [5] [%] | Activity [6] [%] | Activity [8] | half-life at 20 µM [9] [h] | logKa [10] | Kd [11] [µM] | Stability [12] | inhibition at 72 h, 10 µM [1] [%] | log Pe [7]
1 | COc1cc(/C=C2/C(=O)c3cccn3C2c2ccccc2)ccc1O (centres undefined) | Not Active | > 250 | 67.4 | 14.5 | 51.7 |  |  |  |  |  | 24 | 
2 | Cn1c(=O)c2[nH]cnc2n(C)c1=O.O [THEOPHYLLINE] |  |  |  |  |  |  |  |  |  |  |  | < -6
3 | COc1ccc(/C=C2/C(=O)c3cccn3C2c2ccc(OC)c(O)c2)cc1O (centres undefined) | Active | > 250 | 71 | 8.4 | 53.7 | Active |  |  |  |  | 24 | 
4 | COc1cc(C2/C(=C\c3cc(OC)c(OC)c(OC)c3)C(=O)c3cccn32)ccc1O (centres undefined) | Not Active | > 250 | 67.1 | 23.6 | 32.6 | Not Active |  |  |  |  |  | 
5 | O=c1c(O)c(-c2ccc(O)c(O)c2)oc2cc(O)cc(O)c12 [QUERCETIN] |  |  |  |  | 70.7 |  |  |  |  |  |  | 
6 | COc1ccc(/C=C2/C(=O)c3cccn3C2c2ccc(O)c(OC)c2)cc1O (centres undefined) | Not Active | > 250 | 58.2 | 15.9 | 57.7 | Not Active |  |  |  |  | 0 | 
7 | COc1cc(C2/C(=C\c3cc(OC)c(O)c(OC)c3)C(=O)c3cccn32)ccc1O (centres undefined) | Not Active | 246 | 70.4 | 30.1 | 35.3 | Not Active |  |  |  |  | 0 | 
8 | O=C1/C(=C/c2ccc(O)c(O)c2)C(c2ccc(O)c(O)c2)n2cccc21 (centres undefined) | Active | 9.6 | 47 | 27 | 47.1 | Active | 6.4 | 4.7 | 19.9 |  | 0 | 

Second part, led by results:

Row | Activity [2] | EC50 [3] [µM] | peroxidation % [4] [%] | inhibition [5] [%] | Activity [6] [%] | Activity [8] | half-life at 20 µM [9] [h] | logKa [10] | Kd [11] [µM] | Stability [12] | SMILES | inhibition at 72 h, 10 µM [1] [%] | log Pe [7]
9 | Not Active | > 250 | 67.5 | 6 | 40.3 | Not Active |  |  |  |  | COc1ccc(/C=C2/C(=O)c3cccn3C2c2ccc(O)c(OC)c2)c(OC)c1 (centres undefined) | 38 | 
10 | Active | 12 | 50.6 | 26.1 | 58 | Active | 6.8 | 4.65 | 22.1 |  | COc1cc(C2/C(=C\c3ccc(O)c(O)c3)C(=O)c3cccn32)ccc1O (centres undefined) | 0 | 
11 |  |  | 55.1 | 1.4 | 34.4 |  |  |  |  |  | O=C1/C(=C/c2ccccc2)C(c2ccccc2)n2cccc21 (centres undefined) | 41 | 
12 | Active | 19.2 |  |  | 60.4 | Active |  |  |  |  | COc1cc(/C=C/C(=O)CC(=O)/C=C/c2ccc(O)c(OC)c2)ccc1O [CURCUMIN] | 83 | 
13 |  | > 250 | 92.8 | 4.2 | 30.7 |  |  |  |  |  | COc1cc(C2/C(=C\c3ccc(OCc4ccccc4)c(OCc4ccccc4)c3)C(=O)c3cccn32)ccc1OCc1ccccc1 (centres undefined) | 0 | 
14 | Active | 12.8 | 51.3 | 24.9 | 57.5 | Active | 11.9 | 4.15 | 70.5 |  | COc1ccc(C2/C(=C\c3ccc(O)c(O)c3)C(=O)c3cccn32)cc1O (centres undefined) | 0 | 
15 | Active | 12.6 | 57 | 28.7 | 65.6 | Active |  | 5.65 | 2.2 | Stable | O=C1/C(=C/c2ccc(O)c(O)c2)C(c2ccccc2)n2cccc21 (centres undefined) | 0 | 
16 | Active | 101 | 48.5 | 10.4 | 57 | Active |  |  |  |  | COc1cc(/C=C2/C(=O)c3cccn3C2c2ccc(O)c(OC)c2)ccc1O (centres undefined) | 0 | 
17 |  | 18.2 |  |  |  |  |  |  |  |  | Cc1c(C)c2c(c(C)c1O)CCC(C)(C(=O)O)O2 (centres undefined) [TROLOX] |  | 
18 |  | 43.2 | 47 |  | 46.4 |  |  |  |  |  | COc1cc(/C=C/C(=O)O)ccc1O [FERULATE] |  | 
19 | Active | 99.5 | 56.4 | 12.8 | 55.1 | Active |  |  |  |  | COc1ccc(C2/C(=C\c3ccc(O)c(OC)c3)C(=O)c3cccn32)cc1O (centres undefined) | 29 | 
